Assay results as given in ChEMBL document CHEMBL1133716, “AMP deaminase inhibitors. 3. SAR of 3-(carboxyarylalkyl)coformycin aglycon analogues” (J Med Chem, 2000).

Experiments:
[1] = molecular target: T1, Adenosine deaminase (Bos taurus, UniProt P56658); assay: Inhibitory activity against calf intestinal Adenosine deaminase (ADA)
T1 sequence (P56658 whole entry): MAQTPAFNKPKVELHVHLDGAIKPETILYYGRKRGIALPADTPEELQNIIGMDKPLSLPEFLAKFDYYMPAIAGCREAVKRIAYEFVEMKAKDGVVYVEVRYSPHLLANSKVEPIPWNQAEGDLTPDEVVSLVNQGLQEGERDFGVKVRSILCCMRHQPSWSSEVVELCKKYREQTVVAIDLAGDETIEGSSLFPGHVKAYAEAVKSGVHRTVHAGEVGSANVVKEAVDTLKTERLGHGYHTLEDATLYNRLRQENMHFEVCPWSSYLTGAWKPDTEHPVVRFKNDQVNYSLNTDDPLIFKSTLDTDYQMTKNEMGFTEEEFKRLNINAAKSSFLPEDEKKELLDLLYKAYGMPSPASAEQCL

[2] = Inhibitory activity against porcine heart Adenylate deaminase (AMPDA); parameters: species or system Sus scrofa
Procedure, shortened: (§1)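 Values are reported as Ki against porcine heart AMPDA, determined by a procedure described in earlier work.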

[3] = molecular target: T1, Adenosine deaminase; assay: Compound was evaluated for its inhibitory activity against calf intestinal Adenosine deaminase (ADA)
[4] = Compound was evaluated for its inhibitory activity against porcine heart adenylate deaminase (AMPDA); parameters: species or system Sus scrofa; procedure, shortened: as §1

| SMILES | Ki [1] | Ki [2] | Ki [3] | Ki [4] |
| --- | --- | --- | --- | --- |
| CCOC(=O)c1cc(CC)cc(CCn2cnc3c2NC=NCC3O)c1 (stereo unspecified) | 8.9 µM | 6.6 µM |  |  |
| CCOC(=O)Cc1cccc(Cn2cnc3c2NC=NCC3O)c1 (stereo unspecified) | 5.6 µM | 15.9 µM |  |  |
| O=C(O)Cc1cccc(Cn2cnc3c2NC=NCC3O)c1 (stereo unspecified) | > 7.5 µM | 11.2 µM |  |  |
| CCc1cc(CCn2cnc3c2NC=NCC3O)cc(C(=O)O)c1 (stereo unspecified) | > 7.5 µM | 0.06 µM |  |  |
| COC(=O)c1ccc(Cn2cnc3c2NC=NCC3O)cc1 (stereo unspecified) | 8.7 µM | 170 µM |  |  |
| O=C(O)c1ccccc1CCCn1cnc2c1NC=NCC2O (stereo unspecified) | 6.1 µM | 12.5 µM |  |  |
| COC(=O)c1cc(C)ccc1CCCn1cnc2c1NC=NCC2O (stereo unspecified) | 0.04 µM | 1.6 µM |  |  |
| COC(=O)c1ccccc1OCCn1cnc2c1NC=NCC2O (stereo unspecified) | 2.3 µM | 60.6 µM |  |  |
| O=C(O)c1ccc(CCCn2cnc3c2NC=NCC3O)o1 (stereo unspecified) | > 7.5 µM | 13.3 µM |  |  |
| Cc1ccc(C(=O)O)cc1CCCn1cnc2c1NC=NCC2O (stereo unspecified) | 1.2 µM | 5.2 µM |  |  |
| CNOC(=O)c1ccc(C)c(CCCn2cnc3c2NC=NCC3O)c1 (stereo unspecified) |  |  | 0.05 µM | 19.8 µM |
| CCOC(=O)c1cc(Br)cc(CCn2cnc3c2NC=NCC3O)c1 (stereo unspecified) | > 7.5 µM | 2.7 µM |  |  |
| COc1ccc(C(=O)O)cc1CCn1cnc2c1NC=NCC2O (stereo unspecified) | > 7.5 µM | 0.48 µM |  |  |
| COC(=O)c1c(F)cccc1CCCn1cnc2c1NC=NCC2O (stereo unspecified) | 0.32 µM | 1.5 µM |  |  |
| COC(=O)c1cccc(CCCn2cnc3c2NC=NCC3O)c1 (stereo unspecified) | 0.16 µM | 24.3 µM |  |  |
| CC(C)c1cccc(C(=O)O)c1CCCn1cnc2c1NC=NCC2O (stereo unspecified) | > 7.5 µM | 83.1 µM |  |  |
| COc1ccc(C(=O)O)cc1CCCn1cnc2c1NC=NCC2O (stereo unspecified) | 5.6 µM | 4.2 µM |  |  |
| O=C(O)c1cc(CCn2cnc3c2NC=NCC3O)ccc1Cl (stereo unspecified) | > 7.5 µM | 0.22 µM |  |  |
| COC(=O)c1ccc(C)cc1CCCn1cnc2c1NC=NCC2O (stereo unspecified) | 0.06 µM | 38 µM |  |  |
| O=C(O)c1cc(CCn2cnc3c2NC=NCC3O)ccc1F (stereo unspecified) | > 7.5 µM | 0.16 µM |  |  |
| O=C(O)c1c(F)cccc1CCCn1cnc2c1NC=NCC2O (stereo unspecified) | > 7.5 µM | 9 µM |  |  |

| SMILES | Ki [1] | Ki [2] | Ki [3] | Ki [4] |
| --- | --- | --- | --- | --- |
| O=C(O)c1ccccc1SCCn1cnc2c1NC=NCC2O (stereo unspecified) | > 500 µM | 4.5 µM |  |  |
| Cc1ccc(C(=O)O)c(CCCn2cnc3c2NC=NCC3O)c1 (stereo unspecified) | 5.2 µM | 24 µM |  |  |
| Cc1ccc(CCCn2cnc3c2NC=NCC3O)c(C(=O)O)c1 (stereo unspecified) | > 7.5 µM | 11.8 µM |  |  |
| O=C(O)c1cc(CCn2cnc3c2NC=NCC3O)cc(-c2ccc(F)cc2)c1 (stereo unspecified) | > 7.5 µM | 0.19 µM |  |  |
| O=C(O)c1cc(CCn2cnc3c2NC=NCC3O)cc(-c2cccc(Cl)c2)c1 (stereo unspecified) | > 7.5 µM | 0.18 µM |  |  |
| CCCc1ccc(C(=O)O)cc1CCn1cnc2c1NC=NCC2O (stereo unspecified) | > 7.5 µM | 0.19 µM |  |  |
| COC(=O)c1ccccc1SCCn1cnc2c1NC=NCC2O (stereo unspecified) | 11.9 µM | 37.9 µM |  |  |
| COC(=O)c1ccc2ccccc2c1CCCn1cnc2c1NC=NCC2O (stereo unspecified) | 0.18 µM | 8.3 µM |  |  |
| O=C(O)c1ccc(CO)c(CCn2cnc3c2NC=NCC3O)c1 (stereo unspecified) | > 7.5 µM | 0.35 µM |  |  |
| O=C(O)c1ccc2ccccc2c1CCCn1cnc2c1NC=NCC2O (stereo unspecified) | 1.8 µM | 6.3 µM |  |  |
| CCCc1ccc(C(=O)OC)cc1CCn1cnc2c1NC=NCC2O (stereo unspecified) | 3.8 µM | 14 µM |  |  |
| Cc1ccc(CCn2cnc3c2NC=NCC3O)cc1C(=O)O (stereo unspecified) | > 7.5 µM | 0.57 µM |  |  |
| O=C(O)c1cccc(C#CCn2cnc3c2NC=NCC3O)c1 (stereo unspecified) | 2.3 µM | > 125 µM |  |  |
| O=C(O)c1cccc(CCn2cnc3c2NC=NCC3O)c1 (stereo unspecified) | > 7.5 µM | 0.51 µM |  |  |
| COC(=O)c1cccc(CCn2cnc3c2NC=NCC3O)c1 (stereo unspecified) | > 7.5 µM | 16 µM |  |  |
| COC(=O)c1ccc(CCn2cnc3c2NC=NCC3O)cc1 (stereo unspecified) | 81 µM | 160 µM |  |  |
| COC(=O)c1ccc(OC)c(CCn2cnc3c2NC=NCC3O)c1 (stereo unspecified) | > 7.5 µM | 21 µM |  |  |
| O=C(O)c1ccccc1OCCn1cnc2c1NC=NCC2O (stereo unspecified) | 270 µM | 31.3 µM |  |  |
| CCOC(=O)c1cc(CCn2cnc3c2NC=NCC3O)cc(-c2ccccc2)c1 (stereo unspecified) | > 7.5 µM | 18 µM |  |  |
| O=C(O)c1ccc(Cn2cnc3c2NC=NCC3O)o1 (stereo unspecified) | > 3.4 µM | 72 µM |  |  |
| COC(=O)c1cccc(C(C)C)c1CCCn1cnc2c1NC=NCC2O (stereo unspecified) | > 7.5 µM | 14 µM |  |  |

| SMILES | Ki [1] | Ki [2] | Ki [3] | Ki [4] |
| --- | --- | --- | --- | --- |
| Cc1ccc(C(=O)O)cc1CCn1cnc2c1NC=NCC2O (stereo unspecified) | > 100 µM | 0.1 µM |  |  |
| O=C(O)c1ccc(Cn2cnc3c2NC=NCC3O)cc1 (stereo unspecified) | > 7.5 µM | > 125 µM |  |  |
| O=C(O)Cc1ccc(Cn2cnc3c2NC=NCC3O)cc1 (stereo unspecified) | > 500 µM | 92.2 µM |  |  |
| COC(=O)Cc1ccc(Cn2cnc3c2NC=NCC3O)cc1 (stereo unspecified) | 6.7 µM | 92.6 µM |  |  |
| O=C(O)Cc1cccc(CCn2cnc3c2NC=NCC3O)c1 (stereo unspecified) | > 500 µM | 44.1 µM |  |  |
| O=C(O)c1cc(CCn2cnc3c2NC=NCC3O)cc(-c2ccccc2)c1 (stereo unspecified) | > 7.5 µM | 0.07 µM |  |  |
| O=C(O)c1sccc1CCCn1cnc2c1NC=NCC2O (stereo unspecified) | 1.4 µM | 4.8 µM |  |  |
| O=C(O)c1cc(Br)cc(CCn2cnc3c2NC=NCC3O)c1 (stereo unspecified) | > 7.5 µM | 0.08 µM |  |  |
| COC(=O)c1ccc(OC)c(CCCn2cnc3c2NC=NCC3O)c1 (stereo unspecified) | 0.13 µM | 52.8 µM |  |  |
| O=C(O)c1cc(CCn2cnc3c2NC=NCC3O)cc(-c2ccc(Cl)cc2)c1 (stereo unspecified) | > 7.5 µM | 0.29 µM |  |  |
| CCOC(=O)c1ccc(C)c(CCn2cnc3c2NC=NCC3O)c1 (stereo unspecified) | > 7.5 µM | 11 µM |  |  |
| CCOC(=O)c1cc(CCn2cnc3c2NC=NCC3O)ccc1C (stereo unspecified) | > 7.5 µM | 12 µM |  |  |
| O=C(O)c1ccc(CCn2cnc3c2NC=NCC3O)s1 (stereo unspecified) | > 7.5 µM | 9.5 µM |  |  |
| O=C(O)c1cccc(OCCn2cnc3c2NC=NCC3O)c1 (stereo unspecified) | > 7.5 µM | 31.8 µM |  |  |
| COC(=O)c1ccc(C)c(CCCn2cnc3c2NC=NCC3O)c1 (stereo unspecified) | 0.08 µM | 22 µM |  |  |
| CC(C)c1cccc(C(=O)O)c1SCCn1cnc2c1NC=NCC2O (stereo unspecified) | > 7.5 µM | > 125 µM |  |  |
| O=C(O)c1cc(CCn2cnc3c2NC=NCC3O)cs1 (stereo unspecified) | > 7.5 µM | 2.2 µM |  |  |
| CCc1ccc(C(=O)O)cc1CCn1cnc2c1NC=NCC2O (stereo unspecified) | > 7.5 µM | 0.08 µM |  |  |
| Cc1ccc(C(=O)OCc2ccccc2)cc1CCn1cnc2c1NC=NCC2O (stereo unspecified) | 2.6 µM | 8.1 µM |  |  |
| O=C(O)c1cccc(CCCn2cnc3c2NC=NCC3O)c1 (stereo unspecified) | 2.4 µM | 23.5 µM |  |  |
| COC(=O)c1ccccc1CCCn1cnc2c1NC=NCC2O (stereo unspecified) | 0.16 µM | 32.7 µM |  |  |
